According to ChEMBL document CHEMBL4513216, “Probing the Open Global Health Chemical Diversity Library for Multistage-Active Starting Points for Next-Generation Antimalarials” (ACS Infect Dis, 2020):

Experiment: Toxicity liver stage against HepG2, at 10uM
Format: cell-based
Design: test concentration 10 uM, cell line HepG2-A16-CD81EGFP
Conditions: human, HepG2-A16-CD81EGFP cells; read-out: INHIBITION
Outline: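 Uninfected HepG2-A16-CD81EGFP cells, 3 × 10^3 per well, 1536-well, plated on prespotted compound at 10 μM final, parasite-free screening media added to match infected plates; puromycin 10 μM positive, DMSO 0.5% negative; run in parallel with 48 h PbLuc assay at 37 °C, 5% CO2; viability by CellTiter-Glo luminescence, normalized to controls.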

Structure (SMILES) | cytotoxicity at 10 µM [%]
O=C(NCCN1CCCCC1)c1ccn(-c2ccccc2)n1 | 7.53
Cc1noc(CCNC(=O)c2ccc(Br)c(S(=O)(=O)N(C)C)c2)n1 | 6.45
COCc1nn(CC2CC2)c2c1CN(Cc1ccco1)CC2 | 2.35
COCc1ccccc1NC(=O)CCNC(=O)c1ccoc1 | -3.94
NC(=O)Cn1ccnc1C1CCCN(Cc2ccccc2OC(F)F)C1 (stereo not given) | -22
CCN(CC)C(CNS(=O)(=O)c1ccc(C(C)=O)cc1)c1ccco1 (stereo not given) | -20.1
Cc1ncsc1CN1CCN(C2CCOCC2)CC(C(N)=O)C1 (stereo not given) | 14.4
Cc1cnc(N2CCC3(CCCN(c4ncc(F)cn4)C3)C2)nc1 (stereo not given) | -124
CC(c1ccccn1)N(C)Cc1ccc(-n2cncn2)cc1 (stereo not given) | 5.33
Cc1c(F)cccc1S(=O)(=O)NCCN | 1.99
Cn1cc(CNc2ccc(CCO)cc2)c(-c2ccncc2)n1 | 5.82
O=C(C1CCOCC1)N1CCO[C@H]2[C@H](OCC3CC3)CC[C@@H]21 | 2.61
COc1ccc(NC(=O)N2CCC(c3noc(C)n3)CC2)cc1C | 17.2
NC(=O)NC(=O)CCN1CCN(c2nccs2)CC1 | -33.6
Cn1cc(CN(Cc2ccccn2)Cc2ccccc2Cl)cn1 | -2.48
CC(C)C(O)CNC(=O)Nc1cnn(Cc2ccccc2)c1 (stereo not given) | 6.61
c1cnc2nc(N3CCc4c(ncn4C4CC4)C3)ccc2n1 | 6.47
CCN(CC)C(=O)COc1ccnc2cc(OC)ccc12 | -2.17
COc1cc(N2CCC3(CCCN(C(=O)c4cnccn4)C3)C2)ncn1 (stereo not given) | -2.48
O=C(CN1CCN(C(=O)c2ccccc2)CC1)Nc1ncc(Br)cc1Br | 8.63
Cc1csc(CNC(=O)NCC2(c3ccc4c(c3)OCO4)CC2)n1 | 0.0902
Cc1cnn(C2CCN(Cc3ccccc3)C2)c1N (stereo not given) | -3.76

Structure (SMILES) | cytotoxicity at 10 µM [%]
C1CC(CN2C[C@@H]3C[C@@H](c4nnc(C5CC5)o4)O[C@@H]3C2)C1 | 14.9
CCCc1cc(C(=O)N[C@@H](CO)[C@@H](O)c2ccccc2)n(C)n1 | 4.76
COc1ccc(Oc2ncccc2NC(=O)N2CC[C@H](O)C2)cc1 | 1.7
Cn1ccnc1CN1CCC2(CC(=O)N(c3ccsc3)C2)C1 (stereo not given) | -82.7
CC(C)(C)c1n[nH]c(C2CN(CCNC3CCCCC3)CCO2)n1 (stereo not given) | 6.86
Cc1cc(-c2cnc(N3CCNC(=O)C3)nc2-c2ccncc2)on1 | -25
Cn1ncc2c1C(COCC1CC1)CN(c1ncc(F)cn1)C2 (stereo not given) | 12.1
Cn1nnc2c1C(COCc1cccnc1)CN(Cc1ccoc1)C2 (stereo not given) | -2.55
Cc1nn(C)c(C)c1C1CCCN1C(=O)c1ccnc(N(C)C)c1 (stereo not given) | -5.42
CN(Cc1cc(Cl)c2c(c1)OCO2)Cc1cscn1 | -2.76
Cc1cnn(C2CN(Cc3noc(C)n3)C2)c1 | 40.3
O=C(NCCn1ccnc1)c1ccn(-c2ccc(F)cc2)n1 | -1.03
CCNc1cc2c(nn1)CCN(C(=O)C1Cc3ccccc3O1)C2 (stereo not given) | -9.32
CN(C)CCC1CN(C(=O)c2cccc3c2OCC3)CCO1 (stereo not given) | 2.13
O=C(Nc1cccc(N2CCCC2)c1)N[C@H](CCO)c1ccccc1 | -4.52
CCCn1cnc2c1CN(S(=O)(=O)c1ccc(F)cc1)[C@H](C(=O)OC)C2 | 1.2
COCCN(CCN(C)C)C(=O)NC1CC1 | -1.78
Cc1ccc(S(=O)(=O)N2CCC3(CC(C(=O)NC4CCC4)=NO3)C2)cc1 (stereo not given) | -1.77
c1ccc(SCCN2CCCC(Cn3ccnc3)C2)cc1 (stereo not given) | 2.92
Cc1ccccc1C(=O)NC1CCN(Cc2ncc(C(C)(C)C)o2)CC1 | -17.5
Cn1cc(C(=O)N2CC[C@@H]3[C@@H]2CCN3c2ncc(F)cn2)cn1 | 13.8
Nc1cc(-c2cc[nH]n2)nc(N2CCCC2)n1 | 1.56

Structure (SMILES) | cytotoxicity at 10 µM [%]
CN(C)c1ncc2c(n1)C1(CCN(Cc3ccccc3F)C1)COC2 (stereo not given) | 10.6
Cc1ccccc1CN(CCN(C)C)C(=O)c1ccc2nccn2c1 | -2.36
CC(O)CNC(=O)NCCCN1CCN(c2ncccn2)CC1 (stereo not given) | -48.8
Cn1cc(C(=O)N2CCN(c3ccc(F)cc3)CC2)ccc1=O | 1.37
CCc1cnc(NCCCOC2CCCC2)nc1 | -0.0184
CS(=O)(=O)NCc1n[nH]c2c1CCN(C(=O)c1ccsc1)C2 | 4.01
COCCN1CCN(c2cc(OC)ncn2)Cc2ccc(C)nc21 | -99.2
Cn1cc(CN2CCCN(C(=O)c3cc(Cl)cn3C)CC2)cn1 | -1.63
COCC1CN(C(=O)C2=CCCC2)Cc2cnn(CC3CC3)c21 (stereo not given) | 9.61
CCOc1ncccc1C(=O)N1CCC(Nc2ccc(C)nn2)CC1 | -20.6
CN1C(=O)CC(N(C)Cc2nc3ccccc3c(=O)[nH]2)C1=O (stereo not given) | 7.61
O=C(c1ccnnc1)N1CC[C@H]2C[C@H](c3ccncn3)O[C@@H]2C1 | -71.8
COC1COC2(CCN(Cc3ccc(Cl)cc3)CC2)C1 (stereo not given) | 2.2
CCC(O)Cn1cc(C2=CCN(Cc3cc(O)nc(C)n3)CC2)cn1 (stereo not given) | -9.2
Cc1cc2nc(SCC(=O)N3CCOCC3)n(CC(C)C)c(=O)c2[nH]1 | 1.36
CC(=O)N1CCN(CCCOc2ccccc2F)CC(C(N)=O)C1 (stereo not given) | -28.7
CNC(=O)c1cc2c(nc1NCC1CC1)CCN(S(=O)(=O)C1CC1)CC2 | -13.3
Cc1cnc(C(=O)N2CCC3(CCN(Cc4ccccn4)C3=O)C2)cn1 (stereo not given) | -140
CCc1noc(CNc2cc(F)ccc2OCC2CCCO2)n1 (stereo not given) | -3.27
CCn1cnnc1CNC(=O)N(C)Cc1ccc(F)c(F)c1 | -11.4
COc1cccc(C(=O)Nc2ccc(OC3CCN(C)CC3)cc2)c1 | -6.88
Cc1nc(C2CCCN(C(=O)CN3CCCNC3=O)C2)sc1C (stereo not given) | 10.4

Structure (SMILES) | cytotoxicity at 10 µM [%]
Cc1nnsc1C(=O)N1CCCCC1c1cc2nc(C)c(C)c(O)n2n1 (stereo not given) | -5.93
Cc1nn(C)cc1CN1CCCC(n2c(=O)oc3ccccc32)C1 (stereo not given) | 3.33
Nc1nc2c(c(N3CCSCC3)n1)CCN(Cc1ccccn1)CC2 | -53
Cc1oc(C(=O)O)cc1S(=O)(=O)Nc1cc(Cl)ccc1F | -12
COCCNC(=O)[C@]12COC[C@H]1CN(c1cc(OC)ncn1)C2 | 4.32
CCC(CC)NC(=O)c1ccc2c(c1)C(c1nc[nH]n1)CN2S(C)(=O)=O (stereo not given) | -138
CCc1nc(CN(C(C)=O)C2CCN(Cc3csc(C)n3)C2)no1 (stereo not given) | -12.8
Cc1nc(C2CCCN(C(=O)c3cc(Cl)c[nH]3)C2)sc1C (stereo not given) | -21.5
c1nc2c(c(NC3COC4(CCCC4)C3)n1)CCNCC2 (stereo not given) | 0.383
CCOC(C)c1noc(CN(C)C(=O)C2C(C)(C)C2(C)C)n1 (stereo not given) | 9.5
CN(CC(=O)N1CCCC1c1cnn(C)c1)c1ccc(Cl)cn1 (stereo not given) | -6.14
O=C(N1CCCC1)N1Cc2nccn2CC(CN2CCCC2)C1 (stereo not given) | 1.52
c1ccc(CCCN2CCCC(Nc3cnc4ccccc4n3)C2)cc1 (stereo not given) | 1.34
Cc1n[nH]c(C)c1CCC(=O)NCC1COc2ccccc2C1 (stereo not given) | -40.2
Cc1noc(C)c1CC(=O)NCCc1cccs1 | -0.651
COc1ccc(C)cc1-n1c(COC(C)C)n[nH]c1=O | 6.42
CO[C@@H]1CCN(Cc2cccs2)[C@@H]2CN(Cc3ccncc3)C[C@@H]21 | 3.93
COCC(O)CNc1ccc(C#N)cc1C(F)(F)F (stereo not given) | 13.3
Cc1ccc(Cl)c(NC(=O)c2cccc(CN3CC[C@H](O)C3)c2)c1 | -11.9
CS(=O)(=O)NCc1cc(=O)n2c(n1)CN(CC1CC1)CCC2 | -104
CCc1cc(N2CCC(NC3CN4CCC3CC4)CC2)nc(N(C)C)n1 (stereo not given) | -2.12
CN1CC(=O)N(c2ccsc2)CC12CCN(S(C)(=O)=O)C2 (stereo not given) | -26.1

Structure (SMILES) | cytotoxicity at 10 µM [%]
CC(C)CCC(C)NC(=O)c1ccc(OCC(N)=O)cc1 (stereo not given) | -3.59
CC(C)c1nc(CN(C)C(=O)c2ccc(CN3CCCCC3)cc2)cs1 | -6.1
O=C(O)[C@H]1CCCN1CCOc1cccc(Cl)c1 | 17
Cc1cccc(Cn2cc(Br)c(NS(C)(=O)=O)n2)c1 | -0.08
O=C1CCOC[C@]2(CN(Cc3ccccc3)C[C@H]2c2cccc(F)c2)N1 | -0.0186
Cc1nc(C2CCCN(C(=O)c3cc(C(C)(C)C)on3)C2)no1 (stereo not given) | -11.9
COc1cccc2c1OCC(C(=O)N1CCSCC1)C2 (stereo not given) | 1.88
Cc1noc(C)c1-c1cccc(CC2CCN(C(=O)c3cscn3)C2)n1 (stereo not given) | -6.66
CCOC(=O)C1(Cc2cccc(OC)c2)CCN(Cc2ccon2)CC1 | 2.61
O=C(O)c1ccc(CC2CCN(S(=O)(=O)N3CCOCC3)C2)cc1 (stereo not given) | 1.62
COc1ccc(OC)c(C(C)NC(=O)c2nn(C)c(C)c2Br)c1 (stereo not given) | 5.38
Cc1nnc2n1CCN(C(=O)c1cc(C)n(-c3cccnc3)c1C)C2 | -6.63
CCOc1cccc2c1OCC(C(=O)NC(C)Cn1cccn1)=C2 (stereo not given) | -1.18
COCCN1CCC(Cc2cnc(-c3ccccc3C(=O)O)cn2)CC1 | -11.9
FC(F)(F)c1nc(NC2CCc3ncnn3C2)c2ccccc2n1 (stereo not given) | -2.99
CC(=O)N1CCCC1c1cccc(Cc2ccc(F)cc2)n1 (stereo not given) | -1.98
CCN1CCN(C(=O)CCC2CCN(C(C)CCC(=O)OC)CC2)CC1 (stereo not given) | 0.9
c1cnc(Nc2cncc(C3CCCN(c4ncccn4)C3)n2)nc1 (stereo not given) | -2.44
O=C(c1ccncn1)N1CCC[C@]2(C[C@@H](OCc3ccccn3)CO2)C1 | -72.9
CC(C1CC1)N(CC(=O)NCC(F)(F)F)C1CC1 (stereo not given) | -4.42
CO[C@H]1COC[C@@H]1NC(=O)C1(Oc2ccc(Cl)cc2)CCNCC1 | -1.91
CC(C)NC(=O)NCCCc1cc(N)n(-c2ccccc2)n1 | -6.78
